For one data set, the target named is IDH1-R132H (Homo sapiens, UniProt O75874, R132H). The data set can be described thus: Mutant IDH1 inhibition assay with purified enzyme. It counts as biochemical. To be noted: for pIC50: IC50 against the mutant IDH1, purified IDH1-R132H enzyme; for inhibition at 392 µM: read-out: maximal enzyme inhibition (inhibitory efficiency), purified IDH1-R132H enzyme, tested range 0.19 – 392 µM.

In data set [1] the test system is mutant IDH1 activity (2-HG production) in IDH1-R132H-mutated astrocytoma cell line. Format: cell-based. To be noted: 50 µM, 8 h post-incubation, IDH1-mutated astrocytoma cells. The gist of the method: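 Isogenic anaplastic astrocytoma lines (WHO grade III-derived subclone with native IDH1-R132H; WT-IDH1 control) were seeded in duplicate at 30,000/well. At confluency, medium was replaced with test compound at 50 µM final (from 20 mM DMSO stock), n=2/experiment, under standard culture conditions. Supernatant was sampled at 4 and 8 h and stored at -80°C. D-2-HG was measured by LC-MS/MS. Controls were vehicle-treated mutant and WT cells.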

The nature of data set [2]: Tissue distribution studies. Format: in vivo, BALB/C mice. To be noted: for Biodistribution, Bladder / Biodistribution, Blood / Biodistribution, Bone / Biodistribution, Brain / Biodistribution, Heart / Biodistribution, Intestines / Biodistribution, Kidneys / Biodistribution, Liver / Biodistribution, Lungs / Biodistribution, Muscle / Biodistribution, Skin / Biodistribution, Spleen / Biodistribution, Stomach / Biodistribution, Thyroid: mean ± SD, n=5.

For data set [3], the system named is IDH1-R132H mutant and WT-IDH1 astrocytoma cell lines. As to the kind of experiment: Cell uptake studies of labeled inhibitors. It counts as cell-based. To be noted: for cell uptake, % of the added activity: mutant IDH1 cell line. The gist of the method: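 IDH1-R132H and isogenic WT-IDH1 astrocytoma cells were plated about 24 h ahead at 20,000–30,000/well, then PBS-washed. Cells were incubated with radioiodinated test compound (~3.7 kBq/well) in culture medium at 37°C, 5% CO2, for 0.25–4 h. Co-incubation used unlabeled analog (0–100 µM) for 3 h, or 0.1%/1% versus 10% FBS. After ice-cold PBS washes and 5 min RT lysis, lysate, supernatant and washes were gamma-counted. Uptake is % incubation dose/well.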

For a further data set, the target named is mutant IDH1-R132H enzyme. To be noted: read-out: IC50 against the mutant IDH1-R132H enzyme; cited from earlier work.
Where [4] appears, read: 5 min after i.v. injection, listed as 125I-labeled 1.

pIC50: −log10 of the molar value. Where “and” joins values, the source holds several entries; their conditions need not be identical. Equal entries are not always repeated.

What is called pIC50 is −log10 of the IC50, conventionally taken in molar units. The inhibition is the share of the control response that was lost under treatment.

IDH1-R132H, sequence (O75874 whole entry R132H): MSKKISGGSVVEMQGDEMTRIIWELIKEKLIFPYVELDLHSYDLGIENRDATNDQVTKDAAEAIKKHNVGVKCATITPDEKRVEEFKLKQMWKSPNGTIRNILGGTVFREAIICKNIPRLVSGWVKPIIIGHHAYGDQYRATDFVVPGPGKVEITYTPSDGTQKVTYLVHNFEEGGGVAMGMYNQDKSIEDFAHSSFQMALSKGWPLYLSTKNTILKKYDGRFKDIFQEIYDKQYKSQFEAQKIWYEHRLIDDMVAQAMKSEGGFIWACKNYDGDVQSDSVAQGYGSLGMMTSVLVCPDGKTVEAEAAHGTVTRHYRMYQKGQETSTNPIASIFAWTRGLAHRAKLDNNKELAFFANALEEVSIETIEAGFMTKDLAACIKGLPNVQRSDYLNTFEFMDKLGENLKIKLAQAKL

With `CCCCc1ccc(NS(=O)(=O)c2ccc(C)c(C(=O)N3CCN(c4ccccc4I)CC3)c2)cc1` [Compound 1, N-(4-Butylphenyl)-3-(4-(2-iodophenyl)piperazine-1-carbonyl)-4-methylbenzenesulfonamide], the pIC50 against IDH1-R132H (0.19 – 392 µM) is 5.77 and ~5.70. The inhibition at 392 µM on IDH1-R132H is about 100%. Further, in data set [1], the “decrease of 2-HG concentration in mutant IDH1 cell supernatants” value was 43%.
Consider `COc1ccccc1N1CCN(C(=O)c2cc(S(=O)(=O)Nc3ccc(CCCCF)cc3)ccc2C)CC1` [Compound 7, N-(4-(4-Fluorobutyl)phenyl)-3-(4-(2-methoxyphenyl)piperazine-1-carbonyl)-4-methylbenzenesulfonamide], for which the pIC50 on IDH1-R132H (0.19 – 392 µM) was 5.62. In addition, the inhibition at 392 µM on IDH1-R132H was found to be 81%.
Consider `CCCCc1ccc(NS(=O)(=O)c2ccc(C)c(C(=O)N3CCN(c4ccccc4[125I])CC3)c2)cc1` [[^125I]1, N-(4-Butylphenyl)-3-(4-(2-[^125I]iodophenyl)piperazine-1-carbonyl)-4-methylbenzenesulfonamide], for which the “uptake in the brain” value in data set [2] (1 – 4 h after injection) is recorded as at most 0.07 %ID/g. Besides, in data set [2] (5 min after i.v. injection), the “Biodistribution, Bladder” value was 0.03 ± 0.01 %ID; the “Biodistribution, Blood” value is reported as “about 12 %ID”; the “Biodistribution, Bone” value is given as 3.92 ± 1.45 %ID; the “Biodistribution, Brain” value came out at 0.15 ± 0.05 %ID. In data set [2] (5 min after i.v. injection), the “Biodistribution, Heart” value came out at 1.11 ± 0.39 %ID; the “Biodistribution, Intestines” value is listed as 6.37 ± 5.80 %ID; the “Biodistribution, Kidneys” value stood at 3.50 ± 1.08 %ID; the “Biodistribution, Liver” value was “About 30 %ID”. In data set [2] (5 min after i.v. injection), the “Biodistribution, Lungs” value was 1.69 ± 0.83 %ID; the “Biodistribution, Muscle” value stood at 13.79 ± 4.85 %ID; the “Biodistribution, Skin” value worked out at 3.31 ± 0.74 %ID; the “Biodistribution, Spleen” value was 0.36 ± 0.12 %ID. In addition, in data set [2] (5 min after i.v. injection), the “Biodistribution, Stomach” value was found to be 0.40 ± 0.12 %ID and the “Biodistribution, Thyroid” value came out at 0.32 ± 0.18 %ID. In addition, in data set [2] (setting [4]), the “Biodistribution, Blood” value came to 11.83 ± 1.99 %ID and the “Biodistribution, Liver” value is on record as 29.43 ± 5.60 %ID. Besides, in data set [2] (5 min after injection), the “activity concentration in the thyroid gland” value came to 1.69 ± 0.93 %ID/g and the “uptake in the brain” value is 0.39 ± 0.13 %ID. Besides, in data set [2] (1 h after i.v. injection), the “Biodistribution, Bladder” value came to 0.01 ± 0.01 %ID; the “Biodistribution, Blood” value was determined as 0.71 ± 0.27 %ID; the “Biodistribution, Bone” value came to 1.21 ± 0.14 %ID; the “Biodistribution, Brain” value is given as 0.03 ± 0.01 %ID. For the same compound, in data set [2] (1 h after i.v. injection), the “Biodistribution, Heart” value was 0.12 ± 0.02 %ID; the “Biodistribution, Intestines” value worked out at 38.13 ± 1.49 %ID; the “Biodistribution, Kidneys” value is recorded as 0.88 ± 0.14 %ID; the “Biodistribution, Liver” value is 13.30 ± 0.69 %ID. Also, in data set [2] (1 h after i.v. injection), the “Biodistribution, Lungs” value is 0.17 ± 0.02 %ID; the “Biodistribution, Muscle” value is reported as 8.21 ± 0.77 %ID; the “Biodistribution, Skin” value is recorded as 2.90 ± 1.07 %ID; the “Biodistribution, Spleen” value was determined as 0.05 ± 0.01 %ID. In addition, in data set [2] (1 h after i.v. injection), the “Biodistribution, Stomach” value amounted to 0.65 ± 0.18 %ID and the “Biodistribution, Thyroid” value was 0.04 ± 0.03 %ID. In addition, in data set [2] (1 h after injection), the “maximum excreted into the urine” value was 2.84 % ID. In addition, in data set [2] (2 h after i.v. injection), the “Biodistribution, Bladder” value was 0.02 ± 0.03 %ID; the “Biodistribution, Blood” value is listed as 0.29 ± 0.09 %ID; the “Biodistribution, Bone” value amounted to 0.60 ± 0.29 %ID; the “Biodistribution, Brain” value was 0.02 ± 0.01 %ID. In data set [2] (2 h after i.v. injection), the “Biodistribution, Heart” value worked out at 0.04 ± 0.01 %ID; the “Biodistribution, Intestines” value came to 53.24 ± 7.84 %ID; the “Biodistribution, Kidneys” value amounted to 0.43 ± 0.15 %ID; the “Biodistribution, Liver” value is on record as 6.57 ± 1.77 %ID. In data set [2] (2 h after i.v. injection), the “Biodistribution, Lungs” value is recorded as 0.07 ± 0.03 %ID; the “Biodistribution, Muscle” value was found to be 3.91 ± 0.87 %ID; the “Biodistribution, Skin” value is listed as 1.25 ± 0.53 %ID; the “Biodistribution, Spleen” value was 0.03 ± 0.01 %ID. In data set [2] (2 h after i.v. injection), the “Biodistribution, Stomach” value is on record as 0.63 ± 0.82 %ID and the “Biodistribution, Thyroid” value was found to be 0.05 ± 0.05 %ID. Further, the “activity in the hepatobiliary system” value in data set [2] (2 h after injection) is recorded as “approximately 60 % ID”. In data set [2] (4 h after i.v. injection), the “Biodistribution, Bladder” value is listed as 0.01 ± 0.01 %ID; the “Biodistribution, Blood” value is recorded as “about 0.13 %ID”; the “Biodistribution, Bone” value turned out to be 0.22 ± 0.14 %ID; the “Biodistribution, Brain” value is 0.01 ± 0.00 %ID. Moreover, in data set [2] (4 h after i.v. injection), the “Biodistribution, Heart” value was 0.01 ± 0.00 %ID; the “Biodistribution, Intestines” value worked out at 41.40 ± 6.02 %ID; the “Biodistribution, Kidneys” value is reported as 0.16 ± 0.03 %ID; the “Biodistribution, Liver” value is recorded as 3.41 ± 0.62 %ID. For the same compound, in data set [2] (4 h after i.v. injection), the “Biodistribution, Lungs” value stood at 0.03 ± 0.01 %ID; the “Biodistribution, Muscle” value came out at 1.57 ± 0.34 %ID; the “Biodistribution, Skin” value is on record as 0.56 ± 0.09 %ID; the “Biodistribution, Spleen” value was 0.01 ± 0.01 %ID. In data set [2] (4 h after i.v. injection), the “Biodistribution, Stomach” value was found to be 1.22 ± 2.12 %ID and the “Biodistribution, Thyroid” value is on record as 0.06 ± 0.03 %ID. In addition, in data set [2] (4 h after i.v. injection, listed as 125I-labeled 1), the “Biodistribution, Blood” value was 0.13 ± 0.01 %ID. Also, in data set [2] (4 h after injection), the “activity concentration in the thyroid gland” value is reported as 0.42 ± 0.16 %ID/g and the “activity concentration in the vital organs except liver” value is listed as under 0.2 % ID/g. Also, the “average uptake ratio mutant-IDH1 / WT-IDH1 cell lines” value in data set [3] (2 h incubation) was 1.66. The “maximal increase in uptake versus no-carrier-added tracer” value in data set [3] (co-incubation with 10 µM unlabeled 1, 3 h) worked out at 53 fold. Further, in data set [3] (15 min incubation), the “cell uptake, % of the added activity” value is given as “about 0.5%”. Moreover, the “cell uptake, % of the added activity” value in data set [3] (3 h incubation) was found to be 0.80 ± 0.04%.
On to `CCCCc1ccc(NS(=O)(=O)c2ccc(C)c(C(=O)N3CCN(c4ccc(I)cc4)CC3)c2)cc1` [Compound 2, N-(4-Butylphenyl)-3-(4-(4-iodophenyl)piperazine-1-carbonyl)-4-methylbenzenesulfonamide], for which the “activity against mutant IDH1 (in words)” value on IDH1-R132H (purified IDH1-R132H enzyme, 0.19 – 392 µM) is listed as “did not show any significant activity”.
As to `CCCCc1ccc(NS(=O)(=O)c2ccc(C)c(C(=O)N3CCN(c4ccc(OCCF)cc4)CC3)c2)cc1` [Compound 5, N-(4-Butylphenyl)-3-(4-(4-(2-fluoroethoxy)phenyl)piperazine-1-carbonyl)-4-methylbenzenesulfonamide], the pIC50 on IDH1-R132H (0.19 – 392 µM) is 5.92. Further, the “maximal enzyme inhibition (inhibitory efficiency)” value on IDH1-R132H (purified IDH1-R132H enzyme, tested range 0.19 – 392 µM, 392 µM) is reported as 26.4%. For the same compound, the inhibition at 392 µM on IDH1-R132H is about 30%.
On to `CCCCc1ccc(NS(=O)(=O)c2ccc(C)c(C(=O)N3CCN(c4ccccc4OC)CC3)c2)cc1` [Compound A, N-(4-butylphenyl)-3-(4-(2-methoxyphenyl)piperazine-1-carbonyl)-4-methylbenzenesulfonamide, reference compound], for which the pIC50 on IDH1-R132H (0.19 – 392 µM) is 5.66; on mutant IDH1-R132H enzyme, over 6.00. For the same compound, the inhibition at 392 µM on IDH1-R132H is about 100%.
In the case of `CCCCc1ccc(NS(=O)(=O)c2ccc(C)c(C(=O)N3CCN(c4ccccc4OCCF)CC3)c2)cc1` [Compound 4, N-(4-Butylphenyl)-3-(4-(2-(2-fluoroethoxy)phenyl)piperazine-1-carbonyl)-4-methylbenzenesulfonamide], the pIC50 against IDH1-R132H (0.19 – 392 µM) was 5.64 and ~5.70. Also, at IDH1-R132H, the inhibition at 392 µM was about 100%. In addition, the “decrease of 2-HG concentration in mutant IDH1 cell supernatants” value in data set [1] was 50%.
On to `COc1ccccc1N1CCN(C(=O)c2cc(S(=O)(=O)Nc3ccc(CCCF)cc3)ccc2C)CC1` [Compound 6, N-(4-(3-Fluoropropyl)phenyl)-3-(4-(2-methoxyphenyl)piperazine-1-carbonyl)-4-methylbenzenesulfonamide], for which the pIC50 at IDH1-R132H (0.19 – 392 µM) is 5.57. In addition, at IDH1-R132H, the inhibition at 392 µM stood at 99%.

The values above are taken from paper PMC4893934 (European journal of medicinal chemistry, 2016).
